Source: PubChem BioAssay
Activity calls are given as the source filed them.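 How the source made its calls, unless noted: active means fluorescence slope higher than the sample average by over 3 SD (cut at about -0.22 in these data, passing the limit was not always enough); inactive means the rest.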

Legend:
[1] = inhibitors of TNFa-induced NFkB p65 translocation, primary screen, imaging, HUVEC, MLSMR starter and 10KST1 sets (AID 438;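 active means inhibition above 20% together with a positive visual image hit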;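 further: compound added about 3h40 before a 20 min TNFalpha stimulation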;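 on inhibition: signal is the nuclear over cytoplasmic p65 intensity ratio per well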); conditions: HUVEC TNFa-induced p65 nuclear translocation; cell count: measured here: nuclei count (cytotoxicity indicator), at 2.08 µM; inhibition: at 2 µM, stronger effect = higher value, 0% TNFa-plus-vehicle, 100% no-TNFa wells
[2] = inhibitors of mutant huntingtin aggregation, primary screen, imaging, exon1htt(103Q)mCFP cells, high-content imaging (AID 483;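 active means visual image review flags a hit and inhibition of aggregation exceeds 20%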;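 further: compound exposure lasted 3 days before fixation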;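 on nuclei count: percent of the per-plate median nuclei count of sample wells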); conditions: exon1htt(103Q)mCFP cell line, aggregate imaging, at 2 µM; inhibition of aggregation: stronger effect = higher value; nuclei count: measured here: cell count, toxicity
[3] = inhibitors of E-selectin induction by TNFa, primary screen, imaging, HUVEC, immunofluorescence, MLSMR starter and 10KST1 sets (AID 487;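 active means visually confirmed hit in the image check and inhibition above 20%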;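 on inhibition: signal is fraction of cell area covered by stained E-selectin grains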;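 on nuclei count: 100% = median nuclei count of all wells on the same plate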); conditions: HUVEC TNFalpha-induced E-selectin immunofluorescence imaging, at 2 µM; inhibition: stronger effect = higher value; nuclei count: measured here: cell number, toxicity
[4] = target: Voltage-gated potassium channel subunit beta-2 (Rattus norvegicus) (UniProt P62483); assay: KvBeta enzyme negative modulators, primary screen, biochemical, NADPH fluorescence (AID 622); conditions: recombinant KvBeta, 4-cyanobenzaldehyde reduction, at 10 µM, stronger effect = higher value;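 further: slope of raw intensity against log time taken from 70 to 1610 s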
Sequence of Voltage-gated potassium channel subunit beta-2 (Rattus norvegicus) (P62483 whole entry, looked up): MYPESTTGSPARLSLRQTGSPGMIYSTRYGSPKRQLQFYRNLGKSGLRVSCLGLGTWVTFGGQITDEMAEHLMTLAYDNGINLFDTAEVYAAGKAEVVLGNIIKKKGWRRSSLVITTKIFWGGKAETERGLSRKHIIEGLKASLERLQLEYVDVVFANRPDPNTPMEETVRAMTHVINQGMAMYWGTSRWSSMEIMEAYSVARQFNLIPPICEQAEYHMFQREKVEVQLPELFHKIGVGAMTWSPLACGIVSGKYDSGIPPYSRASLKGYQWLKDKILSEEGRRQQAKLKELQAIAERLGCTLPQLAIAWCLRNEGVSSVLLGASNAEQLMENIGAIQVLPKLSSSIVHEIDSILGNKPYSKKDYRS

[5] = target: Voltage-gated potassium channel subunit beta-2 (Rattus norvegicus) (UniProt P62483); assay: KvBeta positive modulators, primary screen, biochemical, NADPH fluorescence (AID 623;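 active means NADPH fluorescence slope more negative than the mean of all samples by about 3 SD, 99.7% confidence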;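 further: fluorescence intensity change per second fitted from 20 to 320 s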); conditions: Recombinant KvBeta, NADPH fluorescence decrease slope, 10 min; at 10 µM; stronger effect = lower value
[6] = target: Muscarinic acetylcholine receptor M4 (Homo sapiens) (UniProt P08173); assay: compounds altering M4/GIRK thallium flux, either direction, primary screen, M4 allosteric agonist project, cell-based, HEK293 M4/GIRK, BTC-AM (AID 625;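 active means fluorescence slope after compound addition differing from the mean of all tested samples at 99.7% confidence, mostly higher but some lower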;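 further: thallium influx through GIRK channels coupled to M4 in HEK293 cells with BTC-AM dye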); conditions: at 10 µM, actives lie on both sides
Sequence of Muscarinic acetylcholine receptor M4 (Homo sapiens) (P08173 whole entry, looked up): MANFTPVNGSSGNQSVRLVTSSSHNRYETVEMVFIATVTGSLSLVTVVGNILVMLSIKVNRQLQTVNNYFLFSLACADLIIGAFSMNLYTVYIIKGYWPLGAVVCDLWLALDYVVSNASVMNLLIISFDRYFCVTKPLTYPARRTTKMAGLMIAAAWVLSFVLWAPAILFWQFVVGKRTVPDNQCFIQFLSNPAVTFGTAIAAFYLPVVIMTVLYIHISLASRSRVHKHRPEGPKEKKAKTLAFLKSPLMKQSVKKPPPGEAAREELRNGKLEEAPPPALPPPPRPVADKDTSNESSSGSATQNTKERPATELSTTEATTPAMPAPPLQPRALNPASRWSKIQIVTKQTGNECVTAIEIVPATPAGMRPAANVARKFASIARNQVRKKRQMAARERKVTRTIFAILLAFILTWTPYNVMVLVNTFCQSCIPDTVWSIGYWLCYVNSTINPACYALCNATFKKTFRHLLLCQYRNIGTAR
Outline: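 Material: M4/GIRK1/GIRK2 stable HEK293 cell line. Medium: pH 7.3 thallium assay buffer. Dosing: single compound concentration, 10 µM final. Schedule: 1 h dye loading, 2 min kinetic read. Measured by: kinetic fluorescence with BTC-AM dye. Read-out: post-addition slope, 15–24 s, of baseline-normalized fluorescence. Benchmarks: carbachol and DMSO controls.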

[7] = inhibitors of Sendai virus-induced IRF3 signaling, primary screen, TLR/RLR signaling modifier project, cell-based, Sendai virus stimulus, luciferase, 10K MLSCN set (AID 602276;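 active means inhibition at or above 50% at 10 µM; inactive means inhibition below 50%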;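 further: firefly luciferase from ISG56 promoter only with Renilla not read in this screen; 0% = Sendai virus plus DMSO and 100% = medium plus DMSO without virus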); conditions: HEK293 RL24 IRF3 luciferase reporter, at 10 µM, stronger effect = higher value
[8] = inhibitors of poly I:C-induced TLR3 signaling, primary screen, cell-based, poly I:C stimulus, luciferase, 10K MLSCN set (AID 602277;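 active means inhibition of the reporter signal at or above 50%; inactive means inhibition below 50%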); conditions: HEK293-TLR3 RL24 IRF3 luciferase reporter, at 10 µM, stronger effect = higher value

SMILES	cell count [1]	inhibition [1]	inhibition of aggregation [2]	nuclei count [2] [%]	inhibition [3]	nuclei count [3] [%]	fluorescence slope [4]	NADPH fluorescence slope [5]	fluorescence slope [6]	inhibition [7]	inhibition [8]
CCn1c(Cc2ccc(OC)cc2)nnc1SCC(=O)Nc1cccc(C(=O)OC)c1	433	6% (inactive)	0.9% (inactive)	110	-29.7% (inactive)	107	-0.469 (inactive)	-1.6e-05 (inactive)	0.00613 (inactive)	12.3% (inactive)	8.51% (inactive)
COc1ccc(-c2nc(N3CCCC3)[nH]c(=O)c2C#N)cc1	373	-48.5% (inactive)	-7.1% (inactive)	107	-50.2% (inactive)	114	-0.471 (inactive)	-1.8e-05 (inactive)	0.0047 (inactive)	18.9% (inactive)	13% (inactive)
N#CC(C(=O)CCN1C(=O)C2CC=CCC2C1=O)c1nc2ccccc2[nH]1 (centres undefined)	286	-5.7% (inactive)	4.5% (inactive)	93.8	-88.1% (inactive)	123	-0.524 (inactive)	5.4e-05 (inactive)	0.00584 (inactive)	18.4% (inactive)	17.1% (inactive)
CC1Cc2cc(/C(O)=C3/C(=O)C(=O)N(CCN4CCOCC4)C3c3cccc(O)c3)ccc2O1 (centres undefined)	576	-2.7% (inactive)	-17.8% (inactive)	105	-18.4% (inactive)	94.9	-0.573 (inactive)	-8.9e-05 (inactive)	0.00539 (inactive)	-19.1% (inactive)	-6.57% (inactive)
c1ccc(-c2csc(N3CCCCCC3)n2)cc1	403	7.3% (inactive)	-6.8% (inactive)	112	-77.2% (inactive)	110	-0.551 (inactive)	9.4e-06 (inactive)	0.0048 (inactive)	-82.9% (inactive)	-160% (inactive)
COc1cccc(-n2c(C)nc3c(cnn3-c3ccc(Cl)cc3)c2=O)c1	238	-6.4% (inactive)	-13.4% (inactive)	94.3	-14.1% (inactive)	114	-0.553 (inactive)	7.6e-06 (inactive)	0.00702 (inactive)	-4.02% (inactive)	4.48% (inactive)
Cc1n[nH]c(C)c1S(=O)(=O)Nc1ccc2c(c1)OCCO2	328	8.9% (inactive)	29.5% (inactive)	91.5	10.4% (inactive)	84.4	-0.469 (inactive)	4.4e-05 (inactive)	0.0057 (inactive)	26.7% (inactive)	33.7% (inactive)
Cc1nc(C)c(C(=O)Nc2ccc(C)c(F)c2)o1	600	-4.5% (inactive)	19.4% (inactive)	97.5	-2.7% (inactive)	120	-0.335 (inactive)	-5.2e-05 (inactive)	0.00567 (inactive)	4.25% (inactive)	-10.3% (inactive)
COc1ccc(CCNS(=O)(=O)c2ccc(C(=O)NCc3ccco3)cc2)cc1OC	355	-13.1% (inactive)	7.4% (inactive)	94.7	-35.9% (inactive)	66.4	-0.579 (inactive)	2.6e-05 (inactive)	0.00625 (inactive)	-8.15% (inactive)	-15.3% (inactive)
Clc1ccc(SCCn2ccnc2)cc1	481	10.1% (inactive)	-7.9% (inactive)	104	-245% (inactive)	137	-0.325 (inactive)	-2.6e-05 (inactive)	0.00636 (inactive)	2.29% (inactive)	5.02% (inactive)
COc1ccc(CCNC(=O)c2nc3ncccn3n2)cc1OC	643	-2.3% (inactive)	13.7% (inactive)	82.2	-12.1% (inactive)	100	-0.447 (inactive)	-4.3e-05 (inactive)	0.00528 (inactive)	18.2% (inactive)	18.1% (inactive)
Cc1cc(C)c2c(n1)sc1c(N3CCOCC3)ncnc12	301	-4.9% (inactive)	-151% (inactive)	0.6	-61.4% (inactive)	121	-0.305 (inactive)	-6.3e-05 (inactive)	0.00639 (inactive)	5.74% (inactive)	-3.16% (inactive)
Cc1ccc(NC(=O)Nc2ccc3c(c2)N(C)C(=O)CS3)nc1	562	-6.9% (inactive)	-30.5% (inactive)	123	-45% (inactive)	116	-0.395 (inactive)	6.1e-05 (inactive)	0.00547 (inactive)	7.37% (inactive)	0.72% (inactive)
COc1ccccc1OC(=O)c1ccc2nsnc2c1	623	-11.4% (inactive)	25% (inactive)	87.8	-75.4% (inactive)	103	-0.585 (inactive)	-5.9e-05 (inactive)	0.00471 (inactive)	9.79% (inactive)	99.7% (active)
